The source made the active and inactive calls. No cut-off for these calls is given here.
Columns and labels:
MCF7 [1] = experiment: Cytotoxicity against human MCF7 cells assessed as cell growth at 8 uM by sulforhodamine B assay relative to control; assay type: functional; conditions: read-out: Activity
A549 = experiment: Cytotoxicity against human A549 cells assessed as cell growth at 80 nM by sulforhodamine B assay relative to control; assay type: functional; conditions: read-out: Activity
Summary of the method: (§1)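 Run at NCI in the DTP 60-cell-line human tumor panel by standard procedure. Compounds were first screened at a single concentration, then tested at five tenfold-spaced concentrations. GI50 is the concentration reducing treated-cell growth to half that of untreated controls; TGI is the concentration completely halting growth.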

HOP-92 = experiment: Cytotoxicity against human HOP92 cells assessed as cell growth at 80 nM by sulforhodamine B assay relative to control; assay type: functional; conditions: read-out: Activity
MDA-MB-231 [2] = experiment: Cytotoxicity against human MDA-MB-231 cells assessed as cell growth at 8 nM by sulforhodamine B assay relative to control; assay type: functional; conditions: read-out: Activity
MCF7 [3] = experiment: Cytotoxicity against human MCF7 cells by sulforhodamine B assay; assay type: functional
OVCAR-5 = experiment: Cytotoxicity against human OVCAR5 cells by sulforhodamine B assay; assay type: functional
Summary of the method: (§2)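 NCI Developmental Therapeutics Program 60-cell-line human tumor panel screen, run at NCI. A single-concentration pre-screen was followed by a five-concentration dose-response in 10-fold steps. GI50 is the concentration that reduces growth of treated cells to half that of untreated control cells. TGI is the concentration that completely halts growth.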

Malme-3M [4] = experiment: Cytotoxicity against human MALME-3M cells assessed as cell growth at 8 uM by sulforhodamine B assay relative to control; assay type: functional; conditions: read-out: Activity
HT-29 = experiment: Cytotoxicity against human HT-29 cells assessed as cell growth at 80 uM by sulforhodamine B assay relative to control; assay type: functional; conditions: read-out: Activity
HCT-15 = experiment: Cytotoxicity against human HCT15 cells assessed as cell growth at 800 nM by sulforhodamine B assay relative to control; assay type: functional; conditions: read-out: Activity
UACC-62 [5] = experiment: Cytotoxicity against human UACC62 cells assessed as cell growth at 8 uM by sulforhodamine B assay relative to control; assay type: functional; conditions: read-out: Activity
K562 [6] = experiment: Cytotoxicity against human K562 cells assessed as cell growth at 8 nM by sulforhodamine B assay relative to control; assay type: functional; conditions: read-out: Activity
EKVX = experiment: Cytotoxicity against human EKVX cells assessed as cell growth at 8 nM by sulforhodamine B assay relative to control; assay type: functional; conditions: read-out: Activity
SK-MEL-2 = experiment: Cytotoxicity against human SK-MEL-2 cells by sulforhodamine B assay; assay type: functional; summary of the method: as §2
Staphylococcus aureus = experiment: Antimicrobial activity against methicillin-resistant Staphylococcus aureus ATCC 43300 by CLSI method; assay type: functional, organism-based
T47D [7] = experiment: Cytotoxicity against human T47D cells by sulforhodamine B assay; assay type: functional; summary of the method: as §2
HL-60(TB) = experiment: Cytotoxicity against human HL-60(TB) cells assessed as cell growth at 8 uM by sulforhodamine B assay relative to control; assay type: functional; conditions: read-out: Activity
HCT-116 [8] = experiment: Cytotoxicity against human HCT116 cells assessed as cell growth at 800 nM by sulforhodamine B assay relative to control; assay type: functional; conditions: read-out: Activity
SNB-19 [9] = experiment: Cytotoxicity against human SNB19 cells assessed as cell growth at 8 uM by sulforhodamine B assay relative to control; assay type: functional; conditions: read-out: Activity
K562 [10] = experiment: Cytotoxicity against human K562 cells by sulforhodamine B assay; assay type: functional; summary of the method: as §2
MDA-MB-231 [11] = experiment: Cytotoxicity against human MDA-MB-231 cells by sulforhodamine B assay; assay type: functional; summary of the method: as §2
NCI-H322M = experiment: Cytotoxicity against human NCI-H322M cells assessed as cell growth at 80 nM by sulforhodamine B assay relative to control; assay type: functional; conditions: read-out: Activity
MCF7 [12] = experiment: Cytotoxicity against human MCF7 cells assessed as cell growth at 800 nM by sulforhodamine B assay relative to control; assay type: functional; conditions: read-out: Activity
BT-549 [13] = experiment: Cytotoxicity against human BT549 cells assessed as cell growth at 8 nM by sulforhodamine B assay relative to control; assay type: functional; conditions: read-out: Activity; summary of the method: as §1
UACC-62 [14] = experiment: Cytotoxicity against human UACC62 cells assessed as cell growth at 80 uM by sulforhodamine B assay relative to control; assay type: functional; conditions: read-out: Activity
T47D [15] = experiment: Cytotoxicity against human T47D cells assessed as cell growth at 8 uM by sulforhodamine B assay relative to control; assay type: functional; conditions: read-out: Activity
NCI-H23 = experiment: Cytotoxicity against human NCI-H23 cells assessed as cell growth at 8 uM by sulforhodamine B assay relative to control; assay type: functional; conditions: read-out: Activity
SN12C [16] = experiment: Cytotoxicity against human SN12C cells assessed as cell growth at 8 uM by sulforhodamine B assay relative to control; assay type: functional; conditions: read-out: Activity
HCT-116 [17] = experiment: Cytotoxicity against human HCT116 cells assessed as cell growth at 80 nM by sulforhodamine B assay relative to control; assay type: functional; conditions: read-out: Activity
Mus musculus = experiment: Acute toxicity in athymic nude mouse assessed as mortality at 12.5 mg/kg, […]; assay type: organism-based; set-up: dose 12.5 mg/kg, route intraperitoneal; conditions: in vivo, ip, 576 h
BT-549 [18] = experiment: Cytotoxicity against human BT549 cells assessed as cell growth at 80 uM by sulforhodamine B assay relative to control; assay type: functional; conditions: read-out: Activity; summary of the method: as §1
HCT-116 [19] = experiment: Cytotoxicity against human HCT116 cells assessed as cell growth at 8 nM by sulforhodamine B assay relative to control; assay type: functional; conditions: read-out: Activity
UACC-257 [20] = experiment: Cytotoxicity against human UACC257 cells assessed as cell growth at 80 uM by sulforhodamine B assay relative to control; assay type: functional; conditions: read-out: Activity
UACC-257 [21] = experiment: Cytotoxicity against human UACC257 cells by sulforhodamine B assay; assay type: functional; summary of the method: as §2
U-251 = experiment: Cytotoxicity against human U251 cells assessed as cell growth at 800 nM by sulforhodamine B assay relative to control; assay type: functional; conditions: read-out: Activity
DU-145 = experiment: Cytotoxicity against human DU145 cells assessed as cell growth at 8 uM by sulforhodamine B assay relative to control; assay type: functional; conditions: read-out: Activity; summary of the method: as §1
IGROV-1 = experiment: Cytotoxicity against human IGROV1 cells assessed as cell growth at 80 nM by sulforhodamine B assay relative to control; assay type: functional; conditions: read-out: Activity
MOLT-4 = experiment: Cytotoxicity against human MOLT4 cells assessed as cell growth at 8 nM by sulforhodamine B assay relative to control; assay type: functional; conditions: read-out: Activity
SK-MEL-5 = experiment: Cytotoxicity against human SK-MEL-5 cells assessed as cell growth at 80 uM by sulforhodamine B assay relative to control; assay type: functional; conditions: read-out: Activity
SN12C [22] = experiment: Cytotoxicity against human SN12C cells assessed as cell growth at 800 nM by sulforhodamine B assay relative to control; assay type: functional; conditions: read-out: Activity
NCI-H522 = experiment: Cytotoxicity against human NCI-H522 cells assessed as cell growth at 80 uM by sulforhodamine B assay relative to control; assay type: functional; conditions: read-out: Activity
Malme-3M [23] = experiment: Cytotoxicity against human MALME-3M cells assessed as cell growth at 80 nM by sulforhodamine B assay relative to control; assay type: functional; conditions: read-out: Activity
SNB-19 [24] = experiment: Cytotoxicity against human SNB19 cells assessed as cell growth at 80 uM by sulforhodamine B assay relative to control; assay type: functional; conditions: read-out: Activity

C/C=C1\NC(=O)[C@H](Cc2ccccc2)NC(=O)[C@@H](C(C)C)NC(=O)[C@@H]([C@@H](C)CC)NC(=O)[C@H](NC(=O)[C@H](NC(=O)[C@H](CCCNCc2ccc(F)c(C)c2)NC(=O)[C@H]2CCCN2C(=O)[C@H](NC(=O)[C@@H](NC(=O)[C@@H](NC(=O)[C@H](NC(=O)CCCC(C)C)C(C)C)[C@@H](C)O)C(C)C)C(C)C)[C@@H](C)CC)[C@@H](C)OC(=O)[C@H](C(C)C)NC1=O
growth at 8 µM (MCF7 [1]): -53%
growth at 0.08 µM (A549): 98%
growth at 0.08 µM (HOP-92): 105%
growth at 0.008 µM (MDA-MB-231 [2]): 101%
GI50 (MCF7 [3]): 1260 nM
GI50 (OVCAR-5): 813 nM
LC50 (OVCAR-5): 3800 nM
TGI (OVCAR-5; read-out: pTGI (converted)): 1740 nM
growth at 8 µM (Malme-3M [4]): -77%
growth at 80 µM (HT-29): 21%
growth at 0.8 µM (HCT-15): -35%
growth at 8 µM (UACC-62 [5]): -98%
growth at 0.008 µM (K562 [6]): 101%
growth at 0.008 µM (EKVX): 101%
GI50 (SK-MEL-2): 1410 nM
TGI (SK-MEL-2; read-out: pTGI (converted)): 2690 nM
Activity (Staphylococcus aureus): inactive
GI50 (T47D [7]; read-out: GI50): 144 nM
TGI (T47D [7]; read-out: TGI): 327 nM
GI50 (T47D [7]; read-out: pGI50 (converted)): 145 nM
TGI (T47D [7]; read-out: pTGI (converted)): 331 nM
growth at 8 µM (HL-60(TB)): -65%
growth at 0.8 µM (HCT-116 [8]): 104%
growth at 8 µM (SNB-19 [9]): -84%
GI50 (K562 [10]): 1820 nM
CC50 (K562 [10]; read-out: pLC50 (the source's name) (converted)): > 75900 nM
TGI (K562 [10]; read-out: pTGI (converted)): 3890 nM
GI50 (MDA-MB-231 [11]): 1450 nM
LC50 (MDA-MB-231 [11]): 6920 nM
TGI (MDA-MB-231 [11]; read-out: pTGI (converted)): 3160 nM
growth at 0.08 µM (NCI-H322M): 95%
growth at 0.8 µM (MCF7 [12]): 80%
growth at 0.008 µM (BT-549 [13]): 106%
growth at 80 µM (UACC-62 [14]): -91%
growth at 8 µM (T47D [15]): -61%
growth at 8 µM (NCI-H23): -77%
growth at 8 µM (SN12C [16]): -81%
growth at 0.08 µM (HCT-116 [17]): 96%
Activity (Mus musculus): Non-toxic
growth at 80 µM (BT-549 [18]): -58%
growth at 0.008 µM (HCT-116 [19]): 98%
growth at 80 µM (UACC-257 [20]): -70%
LC50 (UACC-257 [21]): 5130 nM
GI50 (UACC-257 [21]; read-out: GI50): 1280 nM
TGI (UACC-257 [21]; read-out: TGI): 2550 nM
GI50 (UACC-257 [21]; read-out: pGI50 (converted)): 1290 nM
TGI (UACC-257 [21]; read-out: pTGI (converted)): 2570 nM
growth at 0.8 µM (U-251): 27%
growth at 8 µM (DU-145): -100%
growth at 0.08 µM (IGROV-1): 107%
growth at 0.008 µM (MOLT-4): 103%
growth at 80 µM (SK-MEL-5): -100%
growth at 0.8 µM (SN12C [22]): 87%
growth at 80 µM (NCI-H522): -2%
growth at 0.08 µM (Malme-3M [23]): 118%
growth at 80 µM (SNB-19 [24]): -66%
